The entries come from a sample that favours hits as a whole.
CHOP inh: CHOP inhibition in unfolded protein response | AID 2732 | CHO-K1 CHOP-promoter luciferase, tunicamycin-induced, 15-18 h | actives 3.8% (n = 220,000) | inhibition, % at 10 µM;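 active = compounds that reduced the stress-induced luciferase reporter signal by more than about 70% of percent inhibition, limit read from the data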;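 note: 0% = tunicamycin plus vehicle and 100% = wells without tunicamycin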
UPR CHOP act: apoptotic UPR (CHOP) activation; AID 449763; actives 0.34% (n = 330,000); CHO-CHOP luciferase reporter, luminescence; percent of tunicamycin response over DMSO baseline; activation, % at 10 µM;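 active = at 10 µM dose, activation of 40% or more, normalized to positive control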;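 note: 100% = tunicamycin at 10 µg/mL and 0% = DMSO alone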
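System: CHO-CHOP luciferase reporter cell line; amount: 500 cells/well; buffer or medium: F12 medium containing 10% fetal bovine serum; incubation: 6 h compound exposure at 37 °C after overnight seeding; measured by: luciferase luminescence after 10 min with Steady-Glo reagent; evaluation: % reporter activation, DMSO baseline versus tunicamycin full activation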
PvdQ acylase: blocks Pseudomonas aeruginosa PvdQ acylase activity; purified PvdQ acylase, fluorescence plate reader; inhibition, % at 10 µM; actives 0.063% (n = 340,000); in the data active = inhibition above about 30%, passing the limit was not always enough;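 note: 0% = vehicle neutral wells and 100% = reference inhibitor wells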
XBP1 UPR activ: adaptive UPR (XBP1) activation | CHO-XBP1 luciferase reporter, IRE1-XBP1 UPR activation, luminescence; percent of tunicamycin response, DMSO as zero | activation, % at 20 µM | actives 0.33% (n = 330,000);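 active = versus positive control, 20 µM dose yields 30% or more activation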;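 note: 100% = tunicamycin at 10 µg/mL and 0% = DMSO only wells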
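assay system = CHO-XBP1 luciferase reporter cells | amount = 1000 cells/well | buffer or medium = F12 plus 10% FBS | compound dosing = single point, 20 µM final compound, 1% DMSO | incubation = 16-18 h cell attachment at 37 °C, then 6 h compound exposure | detection = Steady-Glo luminescence read | controls = tunicamycin 10 µg/mL and vehicle-only wells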
CHOP inh conf: confirmation of CHOP induction inhibitors | shares compounds with CHOP inh | CHO-CHOP promoter luciferase reporter, tunicamycin-induced, luminescence | inhibition, % at 10 µM | actives 45% (n = 2,100);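 active = mean of three repeat readings of reporter signal inhibition above a set limit, cut at about 70% in these data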;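 note: 0% = tunicamycin plus vehicle and 100% = wells lacking tunicamycin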
UPR CHOP confirm: confirmation of apoptotic unfolded protein response (CHOP) activators. activation, % at 10 µM. shares compounds with UPR CHOP act. actives 64% (n = 1,000). CHO-CHOP cells, CHOP-luciferase reporter luminescence; percent of tunicamycin response, DMSO as zero. AID 463112; in the data active = activation above about 33%;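 note: 0% = DMSO wells and 100% = tunicamycin 10 µg/mL wells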
The depositor's hits bear a star; . = no result given.

SMILES | CHOP inh | UPR CHOP act | PvdQ acylase | XBP1 UPR activ | CHOP inh conf | others
CCOc1cccc2sc(N(CCCN(C)C)C(=O)c3ccc(S(=O)(=O)N(C)Cc4ccccc4)cc3)nc12 | . | 5 | 4 | 27 | .
Cc1ccc(NC(=O)Cn2ncc(Cl)c(Cl)c2=O)cc1S(=O)(=O)N1CCCCC1 | . | 88* | -12 | -8 | . | UPR CHOP confirm=57*
CCOc1cc(/C=C2/C(=O)ON=C2C)ccc1OCc1ccccc1F | 99* | 112* | 23 | 16 | 112* | UPR CHOP confirm=68*
O=C(Nc1ccc2oc(-c3ccncc3)nc2c1)c1ccc([N+](=O)[O-])o1 | . | 162* | -6 | 15 | . | UPR CHOP confirm=46*
O=C(NC(c1ccc(Cl)cc1)c1cc(Cl)c2cccnc2c1O)c1cccnc1 (centres undefined) | 110* | . | 14 | . | 38
CCCn1c(N)c(C(=O)CSc2nncs2)c(=O)[nH]c1=O | . | 0 | -13 | 0 | .
Cc1cc(C(=O)N/N=C/c2cc(Br)ccc2OC(=O)c2ccccc2Cl)n[nH]1 | 99* | 1 | -7 | 2 | 34
COc1cccc(CN(C)C(=O)c2ccc(OCC(=O)N3CCOCC3)c(OC)c2)c1 | . | 0 | -11 | -3 | .
O=C(O)c1ccc2c(c1)C(=O)N(c1ccc(Nc3ccccc3)cc1)C2=O | . | 3 | -14 | -4 | .
COc1ccc(NC(=O)CCS(=O)(=O)c2cccc3nonc23)cc1Cl | . | 1 | -7 | -1 | .
COCc1cc(=O)[nH]c(/N=C(\N)Nc2cccc(C)c2)n1 | 7 | -3 | 10 | -1 | .
CC(C)N=c1scc(-c2ccco2)n1/N=C/c1ccc(O)c(O)c1 | 100* | 159* | 5 | 20 | -17 | UPR CHOP confirm=127*
Nc1nnnn1/N=C/C(Br)=C/c1ccccc1 | . | 109* | -11 | -3 | 90* | UPR CHOP confirm=64*
Cc1ccc(Cl)cc1NC1=C/C(=N\S(=O)(=O)c2cccs2)c2ccccc2C1=O | 109* | -6 | -9 | -6 | 116*
O=C(CN1C(=O)c2ccccc2S1(=O)=O)Nc1ccc(S(=O)(=O)Nc2ncccn2)cc1 | . | -2 | -8 | -2 | .
COc1ccc2[nH]cc(C(=O)CCl)c2c1 | 6 | 102* | -8 | -7 | . | UPR CHOP confirm=39*
Cc1nc([N+](=O)[O-])c(Br)n1CC(=O)c1ccc2ccccc2c1 | 103* | 144* | -11 | 2 | -130 | UPR CHOP confirm=104*
Clc1nc2c(-c3ccccc3)nnn2c2ccccc12 | 101* | 60* | -7 | 0 | -80 | UPR CHOP confirm=32
Cc1ccc(-c2nc(SCC(=O)Nc3cc(C)on3)c3c(=O)n(C)c(=O)n(C)c3n2)cc1 | . | 58* | 11 | 27 | . | UPR CHOP confirm=104*
COc1cccc(-c2nc(CS(=O)CC(=O)NCc3ccccc3)c(C)o2)c1 (centres undefined) | 4 | 69* | -11 | -2 | . | UPR CHOP confirm=0
C=CCN=C1S/C(=C/c2ccc([N+](=O)[O-])cc2)C(=O)N1CC=C | -11 | 0 | -11 | 3 | .
S=c1[nH]nc(-c2ccncc2)n1/N=C/c1cn(-c2ccccc2)nc1-c1ccccc1 | -41 | 5 | . | 10 | .
COc1ccccc1OCC(=O)N(Cc1nc(-c2ccccc2)no1)C(C)C | . | -1 | 9 | 0 | .
Cc1ccc(NC(=O)Nc2cc(Cl)ccc2C2COC(=O)C2=N)cc1 (centres undefined) | 101* | 2 | -8 | -1 | 62
NC(=O)C1=C[C@@H](c2ccc(Br)cc2)C[C@@H](OCCCCO)O1 | 38 | -1 | -3 | -1 | .
SMILES | CHOP inh | UPR CHOP act | PvdQ acylase | XBP1 UPR activ | CHOP inh conf | others
COc1ccc(CNC[C@@H](CCCCN(C)Cc2ccc(OC)cc2)N2C[C@H](c3ccccc3)N(CCc3ccc(Cl)c(Cl)c3)C(=O)C2=O)cc1 | 105* | 134* | -6 | 13 | -131 | UPR CHOP confirm=147*
COc1ccc(NC(=O)c2ccco2)c2ccccc12 | . | 1 | -12 | -2 | .
COC(=O)CSC1=C(C#N)C(=O)NC(c2ccccc2)S1 (centres undefined) | 99* | 88* | 10 | -3 | 51 | UPR CHOP confirm=29
O=C(c1ccc2c(=O)n3c(nc2c1)CCCCC3)N1CCN(C(c2ccccc2)c2ccccc2)CC1 | 38 | 5 | -9 | 3 | .
COc1ccc(-c2cc(C(F)(F)F)nc(S(=O)(=O)CCCC(=O)Nc3cccnc3Cl)n2)cc1OC | 100* | . | -14 | . | -69
COc1ccccc1OCC(=O)NC1CCCc2ccccc21 (centres undefined) | . | 2 | -8 | 1 | .
CC1CCCCN1C(=O)NC1CC(=O)N(c2ccc3c(c2)OCCO3)C1 (centres undefined) | . | 0 | 4 | 2 | .
CCOc1ccc(N(C)S(=O)(=O)c2ccc(C)c(C(=O)Nc3nnc(C4CC4)s3)c2)cc1 | . | -1 | -9 | -4 | .
CN(C)CC(C(=O)c1ccccc1)c1ccccc1 (centres undefined) | . | 159* | 8 | -3 | 42 | UPR CHOP confirm=41*
CC(=O)NCc1ccc(C(=O)CCl)s1 | 108* | 64* | -4 | -9 | 107* | UPR CHOP confirm=-5
CCCn1c(N)c(C(=O)CSc2nnc(C3CC3)n2C2CC2)c(=O)[nH]c1=O | . | -1 | 4 | 0 | .
COc1ccc(Cc2nnc(Nc3c(C)cccc3C)o2)cc1OC | 25 | 0 | 6 | -1 | .
Cc1cc(C)cc(OCc2ccc(C(=O)N3N=C(C(F)F)CC3(O)C(F)F)o2)c1 (centres undefined) | 102* | 0 | -11 | 2 | 57
Cc1ccccc1NC(=O)COC(=O)/C=C/c1cn(-c2ccccc2)nc1-c1cccnc1 | 35 | 0 | 5 | -3 | .
O=C(N/N=C/c1ccco1)c1cc(-c2ccc3ccccc3c2)n[nH]1 | 110* | 0 | 8 | -4 | 4
CCOC(=O)c1ccc(N(CC2CO2)S(=O)(=O)c2ccc(C)cc2)cc1 (centres undefined) | . | . | -9 | . | .
Cc1ccccc1Cn1nc(C)c(NC(=O)c2noc3c2CC(C(C)(C)C)CC3)c1C (centres undefined) | 32 | 1 | 0 | -2 | .
CN(C)C(=O)CCc1ccc2c3c([nH]c2c1)[C@]1(C)[C@@H](C(=O)N2CCCCC2)C[C@H](CC(=O)NCc2ccco2)C(=O)N1CC3 | . | 2 | -15 | 0 | .
CN=C1S/C(=C\c2ccc(Cl)cc2)C(=O)N1C | . | 3 | 14 | 12 | .
C[C@@H](NC(=O)c1coc(=O)c(Br)c1)c1ccccc1 | 36 | 115* | -12 | -9 | . | UPR CHOP confirm=97*
COc1cccc(OC)c1OCCCCCCN1CCN(C)CC1 | . | 3 | 7 | 0 | .
COc1cccc(-c2cc(C(F)(F)F)nc(N3CCC(C)CC3)n2)c1 | 16 | 0 | 6 | -1 | .
O=C(NCc1ccccc1)c1cc(-c2ccncc2)nc2ccc(S(=O)(=O)N3CCOCC3)cc12 | 103* | 1 | -1 | 0 | 108*
FC(F)(F)c1nnc(-c2ccccc2)nc1Sc1ccccc1 | 109* | 201* | -22 | 22 | -155 | UPR CHOP confirm=59*
CCOc1cc(/C=C2/C(=O)ON=C2C)ccc1OCc1ccccc1 | 105* | 58* | . | 3 | -16 | UPR CHOP confirm=5

Source: PubChem BioAssay
